Source: ChEMBL document CHEMBL3217512, “Indole/triazole conjugates are selective inhibitors and inducers of bacterial biofilms” (Medchemcomm, 2013)

Key:
Staphylococcus aureus [1] = assay: Antimicrobial activity against Staphylococcus aureus 29213 assessed as effect on planktonic growth at IC50 after 2 to 24 hrs; assay type: organism-based; conditions: in vivo
Staphylococcus aureus [2] = assay: Antimicrobial activity against methicillin-resistant Staphylococcus aureus BAA 44 assessed as effect on planktonic growth at IC50 after 2 to 24 hrs; assay type: organism-based; conditions: in vivo
Escherichia coli [3] = assay: Inhibition of biofilm formation in Escherichia coli K-12 ER2718 at 150 uM after 24 hrs by crystal violet staining-based assay relative to control; assay type: functional; conditions: K-12 ER2718, 24 h
Staphylococcus aureus [4] = assay: Antimicrobial activity against Staphylococcus aureus 29213 assessed as effect on planktonic growth at PC50 after 2 to 24 hrs by colony count method; assay type: organism-based; conditions: in vivo
Escherichia coli [5] = assay: Antimicrobial activity against Escherichia coli K-12 ER2718 assessed as effect on planktonic growth at IC50 after 2 to 24 hrs; assay type: organism-based
Staphylococcus aureus [6] = assay: Antimicrobial activity against Staphylococcus aureus 29213 assessed as effect on planktonic growth at IC50 after 2 to 24 hrs by colony count method; assay type: organism-based; conditions: in vivo
Acinetobacter baumannii [7] = assay: Inhibition of biofilm formation in Acinetobacter baumannii 19606 after 24 hrs by crystal violet staining-based assay; assay type: functional; conditions: ATCC 19606 = CIP 70.34 = JCM 6841, 24 h
Method in brief: (§1)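 Compounds active in the 150 μM screen were taken into dose-response studies under static conditions with a crystal violet read-out. IC50 is the concentration that inhibits 50% of biofilm growth relative to an untreated control.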

Staphylococcus aureus [8] = assay: Induction of biofilm formation in Staphylococcus aureus 29213 at 50 uM after 24 hrs by crystal violet staining-based assay relative to control; assay type: functional
Method in brief: (§2)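 Static biofilm assay with compounds at 50 μM and crystal violet read-out, relative to an untreated control. Compounds increasing biofilm by less than 50% were called inducers, and by more than 50% strong inducers.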

Staphylococcus aureus [9] = assay: Antimicrobial activity against Staphylococcus aureus 29213 assessed as effect on planktonic growth at PC75 after 2 to 24 hrs; assay type: organism-based; conditions: in vivo
Acinetobacter baumannii [10] = assay: Antimicrobial activity against Acinetobacter baumannii 19606 assessed as effect on planktonic growth at IC50 after 2 to 24 hrs; set-up: species or system ATCC 19606
Staphylococcus aureus [11] = assay: Antimicrobial activity against Staphylococcus aureus 29213 assessed as effect on planktonic growth at 50 uM after 2 to 24 hrs; assay type: organism-based
Method in brief: (§3)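 Growth curve analysis of planktonic bacteria with each biofilm inducer at 50 μM, used to assess toxicity.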

Staphylococcus aureus [12] = assay: Inhibition of biofilm formation in methicillin-resistant Staphylococcus aureus BAA 44 after 24 hrs by crystal violet staining-based assay; assay type: functional, organism-based; conditions: BAA 44, 24 h
Method in brief: (§4)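 Static biofilm development in MRSA, read out by crystal violet staining against an untreated control. Initial screen at 150 μM. Inhibitors then went to dose-response, with IC50 taken as the concentration giving 50% inhibition of biofilm growth. Induction was judged at 50 μM: under 50% induction counted as "inducer", over 50% as "strong inducer".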

Acinetobacter baumannii [13] = assay: Antimicrobial activity against Acinetobacter baumannii 19606 assessed as effect on planktonic growth at IC50 after 2 to 24 hrs by colony count method; set-up: species or system ATCC 19606
Staphylococcus aureus [14] = assay: Antimicrobial activity against methicillin-resistant Staphylococcus aureus BAA 44 assessed as effect on planktonic growth at IC50 after 2 to 24 hrs by colony count method; assay type: organism-based; conditions: in vivo
Staphylococcus aureus [15] = assay: Antimicrobial activity against Staphylococcus aureus 29213 assessed as effect on planktonic growth at PC50 after 2 to 24 hrs; assay type: organism-based; conditions: in vivo
Escherichia coli [16] = assay: Antimicrobial activity against Escherichia coli K-12 ER2718 assessed as effect on planktonic growth at IC50 after 2 to 24 hrs by colony count method; assay type: organism-based
Staphylococcus aureus [17] = assay: Antimicrobial activity against Staphylococcus aureus 29213 assessed as effect on planktonic growth at PC25 after 2 to 24 hrs; assay type: organism-based; conditions: in vivo
Staphylococcus aureus [18] = assay: Antimicrobial activity against Staphylococcus aureus 29213 assessed as effect on planktonic growth at PC75 after 2 to 24 hrs by colony count method; assay type: organism-based; conditions: in vivo
Staphylococcus aureus [19] = assay: Antimicrobial activity against Staphylococcus aureus 29213 assessed as effect on planktonic growth at PC25 after 2 to 24 hrs by colony count method; assay type: organism-based; conditions: in vivo
Acinetobacter baumannii [20] = assay: Antimicrobial activity against Acinetobacter baumannii 19606 assessed as effect on planktonic growth at PC25 after 2 to 24 hrs; set-up: species or system ATCC 19606
Escherichia coli [21] = assay: Antimicrobial activity against Escherichia coli K-12 ER2718 assessed as effect on planktonic growth at PC50 after 2 to 24 hrs by colony count method; assay type: organism-based; conditions: in vivo
Staphylococcus aureus [22] = assay: Inhibition of biofilm formation in Staphylococcus aureus 29213 after 24 hrs by crystal violet staining-based assay; assay type: functional, organism-based; conditions: Staphylococcus aureus, 29213, 24 h; method in brief: as §1
Acinetobacter baumannii [23] = assay: Antimicrobial activity against Acinetobacter baumannii 19606 assessed as effect on planktonic growth at PC25 after 2 to 24 hrs by colony count method; set-up: species or system ATCC 19606
Acinetobacter baumannii [24] = assay: Antimicrobial activity against Acinetobacter baumannii 19606 assessed as effect on planktonic growth at PC75 after 2 to 24 hrs; set-up: species or system ATCC 19606
Acinetobacter baumannii [25] = assay: Antimicrobial activity against Acinetobacter baumannii 19606 assessed as effect on planktonic growth at 50 uM after 2 to 24 hrs; set-up: species or system ATCC 19606; method in brief: as §3
Escherichia coli [26] = assay: Induction of biofilm formation in Escherichia coli K-12 ER2718 assessed as concentration required for 75% promotion of biofilm formation after 24 hrs by crystal violet staining-based assay; assay type: functional
Method in brief: (§5)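 For strong inducers of E. coli biofilm, dose-response curves were run in the static crystal violet assay. PC25, PC50 and PC75 are the concentrations promoting biofilm formation by 25%, 50% and 75%.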

Acinetobacter baumannii [27] = assay: Antimicrobial activity against Acinetobacter baumannii 19606 assessed as effect on planktonic growth at PC75 after 2 to 24 hrs by colony count method; set-up: species or system ATCC 19606
Escherichia coli [28] = assay: Antimicrobial activity against Escherichia coli K-12 ER2718 assessed as effect on planktonic growth at PC50 after 2 to 24 hrs; assay type: organism-based
Escherichia coli [29] = assay: Induction of biofilm formation in Escherichia coli K-12 ER2718 at 50 uM after 24 hrs by crystal violet staining-based assay relative to control; assay type: functional; method in brief: as §2
Escherichia coli [30] = assay: Antimicrobial activity against Escherichia coli K-12 ER2718 assessed as effect on planktonic growth at PC75 after 2 to 24 hrs by colony count method; assay type: organism-based; conditions: in vivo
Escherichia coli [31] = assay: Antimicrobial activity against Escherichia coli K-12 ER2718 assessed as effect on planktonic growth at PC75 after 2 to 24 hrs; assay type: organism-based; conditions: in vivo
Escherichia coli [32] = assay: Induction of biofilm formation in Escherichia coli K-12 ER2718 assessed as concentration required for 50% promotion of biofilm formation after 24 hrs by crystal violet staining-based assay; assay type: functional; method in brief: as §5
Acinetobacter baumannii [33] = assay: Antimicrobial activity against Acinetobacter baumannii 19606 assessed as effect on planktonic growth at PC50 after 2 to 24 hrs by colony count method; set-up: species or system ATCC 19606
Staphylococcus aureus [34] = assay: Inhibition of biofilm formation in methicillin-resistant Staphylococcus aureus BAA 44 at 150 uM after 24 hrs by crystal violet staining-based assay relative to control; assay type: functional; conditions: BAA 44, 24 h; method in brief: as §4
Escherichia coli [35] = assay: Antimicrobial activity against Escherichia coli K-12 ER2718 assessed as effect on planktonic growth at PC25 after 2 to 24 hrs; assay type: organism-based
Acinetobacter baumannii [36] = assay: Antimicrobial activity against Acinetobacter baumannii 19606 assessed as effect on planktonic growth at PC50 after 2 to 24 hrs; set-up: species or system ATCC 19606
Escherichia coli [37] = assay: Induction of biofilm formation in Escherichia coli K-12 ER2718 assessed as concentration required for 25% promotion of biofilm formation after 24 hrs by crystal violet staining-based assay; assay type: functional; method in brief: as §5
Escherichia coli [38] = assay: Antimicrobial activity against Escherichia coli K-12 ER2718 assessed as effect on planktonic growth at 50 uM after 2 to 24 hrs; assay type: organism-based; method in brief: as §3
Escherichia coli [39] = assay: Antimicrobial activity against Escherichia coli K-12 ER2718 assessed as effect on planktonic growth at PC25 after 2 to 24 hrs by colony count method; assay type: organism-based
Acinetobacter baumannii [40] = assay: Induction of biofilm formation in Acinetobacter baumannii 19606 at 50 uM after 24 hrs by crystal violet staining-based assay relative to control; assay type: functional, ATCC 19606 = CIP 70.34 = JCM 6841; method in brief: as §2

O=C(Cn1cc(Cc2c(Br)[nH]c3ccccc23)nn1)Nc1ccccc1
Activity (Staphylococcus aureus [1]): Non-toxic | Activity (Staphylococcus aureus [2]): Non-toxic | inhibition at 150 µM (Escherichia coli [3]): 12% | Activity (Staphylococcus aureus [4]): Non-toxic | Activity (Escherichia coli [5]): Non-toxic | Activity (Staphylococcus aureus [6]): Non-toxic | IC50 (Acinetobacter baumannii [7]): 326 µM | Activity (Staphylococcus aureus [8]): >50% | Activity (Staphylococcus aureus [9]): Non-toxic | Activity (Acinetobacter baumannii [10]): Non-toxic | Activity (Staphylococcus aureus [11]): Non-toxic | IC50 (Staphylococcus aureus [12]): 151 µM | Activity (Acinetobacter baumannii [13]): Non-toxic | Activity (Staphylococcus aureus [14]): Non-toxic | Activity (Staphylococcus aureus [15]): Non-toxic | Activity (Escherichia coli [16]): Non-toxic | Activity (Staphylococcus aureus [17]): Non-toxic | Activity (Staphylococcus aureus [18]): Non-toxic | Activity (Staphylococcus aureus [19]): Non-toxic

CCCCCCCc1ccc(C(=O)NCCn2cc(Cc3csc4ccccc34)nn2)cc1
Activity (Staphylococcus aureus [1]): Non-toxic | Activity (Acinetobacter baumannii [20]): Non-toxic | Activity (Escherichia coli [21]): Non-toxic | IC50 (Staphylococcus aureus [22]): 83 µM | Activity (Acinetobacter baumannii [23]): Non-toxic | Activity (Staphylococcus aureus [2]): Non-toxic | Activity (Acinetobacter baumannii [24]): Non-toxic | Activity (Acinetobacter baumannii [25]): Non-toxic | Activity (Escherichia coli [26]): 93.8 µM | Activity (Acinetobacter baumannii [27]): Non-toxic | Activity (Escherichia coli [28]): Non-toxic | Activity (Escherichia coli [29]): >50% | Activity (Escherichia coli [30]): Non-toxic | Activity (Escherichia coli [5]): Non-toxic | Activity (Staphylococcus aureus [6]): Non-toxic | Activity (Escherichia coli [31]): Non-toxic | Activity (Acinetobacter baumannii [10]): Non-toxic | Activity (Escherichia coli [32]): 56.3 µM | Activity (Acinetobacter baumannii [33]): Non-toxic | Activity (Acinetobacter baumannii [13]): Non-toxic | Activity (Staphylococcus aureus [14]): Non-toxic | inhibition at 150 µM (Staphylococcus aureus [34]): < 5% | Activity (Escherichia coli [35]): Non-toxic | Activity (Acinetobacter baumannii [36]): Non-toxic | Activity (Escherichia coli [37]): 22.2 µM | Activity (Escherichia coli [16]): Non-toxic | Activity (Escherichia coli [38]): Non-toxic | Activity (Escherichia coli [39]): Non-toxic | Activity (Acinetobacter baumannii [40]): <50%
